Hits are enriched below; roughly 2.4% of the tested compounds scored in any of these assays.
PGC1a acetyl inh = lowers PGC1a acetylation signal in U2OS cells | inhibition, % at 15.6 µM | hit rate 0.17% among 350,000 | AID 651687 | AlphaScreen anti-acetyl-lysine; with virally co-expressed GCN5 acetyltransferase;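 active means every replicate shows inhibition of at least 40%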
Ecoli rRNA inh = selective bacterial rRNA inhibition in E. coli; GFP signal change (wild-type ribosome), % (concentration not given with the values); hit rate 1.6% among 350,000; E. coli WT GFP vs humanized-ribosome RFP mutants, fluorescence, 24 h; active compounds read low; DMSO median 0, no signal -100;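 active means significant combined selectivity score with lowered wild-type GFP, culture density cut under 30%, mutant RFP and density less affected; inactive means any of these conditions unmet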
S100A4 inh HTS = inhibitors of human S100A4 binding to myosin IIA peptide; P26447; S100A4/TAMRA-MyoIIA peptide fluorescence polarization; inhibition, % at 10.7 µM; hit rate 0.14% among 360,000;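 active means mean inhibition of at least 70% across replicates, with every replicate also reaching that level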
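Test system: S100A4 monomer protein; Medium: HEPES pH 7.2 with CaCl2, KCl, NaCl, DTT, Triton; Probe or stimulus: TAMRA-labelled myosin IIA heavy-chain peptide probe, 5 nM; Doses: one dose per compound; Times: polarization read 5 min after assay mix addition, stable 5–60 min; Benchmarks: neutral control DMSO, positive control TFP.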
Casp6 inh = caspase-6 (human) enzyme inhibition | purified caspase-6, Z-VEID-R110 cleavage fluorescence | inhibition, % at 12.5 µM | hit rate 0.53% among 350,000 | AID 686996;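 active means mean inhibition across replicates at least about 35%, with every replicate also reaching that limit, limit read from the data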
ERAP1 HTS inh = ERAP1 (human) enzyme inhibition. Q9NZ08. recombinant ERAP1, Leu-AMC fluorescence, 60 min. inhibition, % at 10.7 µM. hit rate 0.15% among 340,000. AID 652197;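 active means mean replicate inhibition of at least 30%, or all replicates individually reaching that 30% level; inactive means mean below 30% and not every replicate reaching it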
Target sequence (Q9NZ08 whole entry, looked up): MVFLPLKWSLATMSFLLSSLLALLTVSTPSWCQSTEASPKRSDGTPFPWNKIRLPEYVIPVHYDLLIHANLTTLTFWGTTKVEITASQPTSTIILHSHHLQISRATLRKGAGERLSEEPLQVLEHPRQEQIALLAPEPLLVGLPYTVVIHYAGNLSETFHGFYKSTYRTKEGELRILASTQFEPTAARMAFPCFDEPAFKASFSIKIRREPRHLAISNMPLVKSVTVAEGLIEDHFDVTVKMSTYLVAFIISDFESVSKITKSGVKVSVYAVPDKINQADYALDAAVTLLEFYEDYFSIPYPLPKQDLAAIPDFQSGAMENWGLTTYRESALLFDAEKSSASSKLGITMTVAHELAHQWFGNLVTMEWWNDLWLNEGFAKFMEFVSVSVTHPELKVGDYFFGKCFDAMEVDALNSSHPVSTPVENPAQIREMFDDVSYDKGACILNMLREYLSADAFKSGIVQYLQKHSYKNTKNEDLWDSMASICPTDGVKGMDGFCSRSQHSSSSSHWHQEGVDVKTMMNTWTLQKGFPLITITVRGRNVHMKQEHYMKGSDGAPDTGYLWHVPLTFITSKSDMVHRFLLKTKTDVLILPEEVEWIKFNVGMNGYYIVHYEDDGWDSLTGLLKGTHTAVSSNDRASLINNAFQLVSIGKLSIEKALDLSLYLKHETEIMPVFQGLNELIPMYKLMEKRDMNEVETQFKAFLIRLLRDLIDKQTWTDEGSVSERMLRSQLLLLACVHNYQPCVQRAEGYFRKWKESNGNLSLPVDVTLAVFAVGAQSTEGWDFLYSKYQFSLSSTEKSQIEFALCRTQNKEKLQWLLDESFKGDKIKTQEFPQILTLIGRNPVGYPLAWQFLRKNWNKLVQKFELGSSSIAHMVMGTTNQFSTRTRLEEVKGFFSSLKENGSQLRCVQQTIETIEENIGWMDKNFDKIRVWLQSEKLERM
ARNT-TACC3 inh = disrupts binding between human ARNT and TACC3. inhibition, % at 9.99 µM. hit rate 0.66% among 390,000. AlphaScreen His-ARNT PAS-B/GST-TACC3 binding, luminescence; TACC3 fragment carries E629A point mutation. Q9Y6A5;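 active means mean inhibition of replicates at least 50% and at least half of replicates each reaching 50%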
Hits are given with their value; . = inactive; / = no result given.

SMILES	PGC1a acetyl inh	Ecoli rRNA inh	S100A4 inh HTS	Casp6 inh	ERAP1 HTS inh	ARNT-TACC3 inh
O=C(NC1CC1)c1cc2cc3ccccc3nc2s1	.	-21.4	.	.	.	.
CCOC(=O)C1(C(N)=O)OC1(c1ccc(Cl)cc1)c1ccccc1Cl (stereo unspecified)	.	-19	.	.	.	.
CO[C@H]1CN(C)C(=O)c2ccc(NC(=O)C3CCCCC3)cc2OC[C@@H](C)N(C)C[C@@H]1C	.	.	.	.	.	.
C[C@H](CO)N1C[C@H](C)[C@H](CN(C)Cc2ccccc2)Oc2cc(C3=CCCCC3)ccc2S1(=O)=O	.	.	/	/	/	/
c1ccc(-c2cn(-c3ccccc3)c3[n+]2CCS3)cc1	.	.	.	.	.	.
O=C(COC(=O)c1ccccc1OCc1ccccc1Cl)NC1CCS(=O)(=O)C1 (stereo unspecified)	.	.	.	61	.	.
COc1ccc(CNC(=O)C[C@@H]2C[C@@H]3c4cc(NS(C)(=O)=O)ccc4O[C@@H]3[C@@H](CO)O2)cc1	.	.	.	.	.	.
C[C@H]1CN([C@@H](C)CO)C(=O)c2c(c3ccccc3n2C)-c2ccccc2CO[C@H]1CN(C)S(=O)(=O)c1ccccc1F	/	.	/	/	/	/
O=C(Nc1ccccc1F)N1CC(=O)N2[C@H](CO)[C@@H](c3ccc(-c4ccccc4)cc3)[C@H]2C1	.	.	124	.	.	/
O=C(O)c1ccc2c(c1)N(Cc1ccc(F)cc1)C(=O)c1ccccc1S2	.	-19.9	.	.	.	.
CCOC(=O)CCCNC(=O)CCNC(=O)c1ccc(OCC)cc1	.	/	/	/	/	.
COc1ccc(OC)c(NC(=O)Nc2c(O)ccc3ccccc23)c1	/	-27	.	.	.	.
CCCCCCN1C[C@@H](n2cc(C3CC3)nn2)[C@H](O)C[C@@H]1c1ccccc1	.	.	.	.	.	/
CNc1ccc(/C=C(\CCC(=O)O)c2nc3ccccc3s2)cc1[N+](=O)[O-]	/	/	/	/	/	.
CO[C@H]1CN(C)C(=O)c2ccc(NC(C)=O)cc2OC[C@@H](C)N(C(=O)C2CC2)C[C@H]1C	.	.	.	.	.	.
Cc1nc2ccccc2n1Cc1ccccc1	/	.	.	.	.	.
CC(=O)Nc1ccc2c(c1)C(=O)N(C)[C@@H]1CC[C@H](CC(=O)NC3CCCCC3)O[C@H]1CO2	.	.	/	/	/	.
Cc1ccc(S(=O)(=O)Nc2ccc3c(c2)C(=O)N([C@H](C)CO)C[C@@H](C)[C@@H](CN(C)C(=O)CCCN(C)C)OCCCC[C@@H](C)O3)cc1	.	.	.	.	.	.
CCOC(=O)c1c(C)[nH]c(C(=O)N/N=C/c2cc([N+](=O)[O-])ccc2O)c1C	/	.	.	.	.	72
CCOC(=O)C1CCN(C(=O)c2cc3c(=O)n4cccc(C)c4nc3s2)CC1	/	-19	.	.	.	.
Cc1c(C(=O)O)cccc1[N+](=O)[O-]	.	.	.	.	.	/
Cc1cc(N)c2cc(NC(=O)/C=C/c3ccccc3Cl)ccc2n1	80.4	/	/	/	/	.
CCOc1ccc(S(=O)(=O)N(C)c2ccc(OCC(=O)Nc3ccc4[nH]c(=O)[nH]c4c3)cc2)cc1	/	-32	.	.	.	.
CCOC(=O)NC(N(O)c1cccc(Cl)c1)C(Cl)(Cl)Cl (stereo unspecified)	.	-28.5	.	.	.	/
C[C@H]1CN([C@@H](C)CO)C(=O)CCCn2nncc2CO[C@@H]1CN(C)S(=O)(=O)c1cn(C)cn1	.	.	.	.	.	.
SMILES	PGC1a acetyl inh	Ecoli rRNA inh	S100A4 inh HTS	Casp6 inh	ERAP1 HTS inh	ARNT-TACC3 inh
COc1ccc(-c2c(C)[nH]n3c(=O)c(Cc4ccccc4)c(C)nc23)cc1OC	.	.	.	.	.	87
COc1cccc(C=C2Cc3ccccc3C2=O)c1	/	-16.7	.	.	.	/
CN1CCN(S(=O)(=O)c2cccs2)CC1	.	.	.	.	.	.
Cc1cc(C(=O)COC(=O)c2ccc(Br)o2)c(C)n1C	.	-22.9	.	.	.	.
CCOc1ccc(OCCC(=O)OCC(=O)c2c(N)n(CC(C)C)c(=O)n(C)c2=O)cc1	/	-17.4	.	.	.	/
O=C(Cc1ccccc1)N1CC(=O)N2[C@H](C1)[C@@H](c1ccc(Br)cc1)[C@@H]2CO	.	.	.	.	.	/
COc1ccc(O)c(C(=O)c2cnn(-c3ccccc3)c2)c1	.	-27	.	/	.	.
O=[N+]([O-])c1ccccc1S(=O)(=O)NCc1ccc(F)cc1	.	.	.	.	.	.
C=CCn1c(Cc2nc3ccc(Cl)cc3[nH]2)n[nH]c1=S	.	/	/	/	/	36
Cn1nc(C(=O)NCC2COc3ccccc3O2)c2ccccc2c1=O (stereo unspecified)	/	/	.	.	.	.
COCC#Cc1ccc2c(c1)O[C@@H](CN(C)C(=O)Nc1ccc(OC)cc1)[C@@H](C)CN([C@H](C)CO)S2(=O)=O	.	.	.	.	.	.
Cc1cc(=O)[nH]c(SCC(=O)Nc2ccc(S(N)(=O)=O)cc2)n1	.	.	.	52	.	.
O=C(NN=Cc1ccccc1O)c1cccc([N+](=O)[O-])c1	.	-27	.	.	.	.
O=C(O)Cc1c[nH]c2cccc(O)c12	.	.	.	54	.	.
Cc1ccc(S(=O)(=O)OCC(=O)Nc2ccc(C(=O)O)c(O)c2)cc1	.	/	.	79.1	.	.
COC(=O)C[C@H]1CC[C@@H]2[C@H](COc3ccc(NS(=O)(=O)c4ccccc4Cl)cc3C(=O)N2C)O1	/	.	.	.	.	.
C[C@H](CO)N1C[C@H](C)[C@@H](CN(C)C(=O)c2cccc(F)c2)Oc2ncc(-c3ccccc3)cc2C1=O	.	.	/	/	/	/
C[C@@H]1CCCCO[C@H](CN(C)Cc2ccc3c(c2)OCO3)[C@@H](C)CN([C@H](C)CO)C(=O)c2cc(NC(=O)Nc3ccc(C(F)(F)F)cc3)ccc2O1	.	.	.	.	.	.
Cc1ccc(C2CC(=O)C=C(NCc3ccccc3)C2)cc1 (stereo unspecified)	.	-31.7	.	.	.	.
O=C(CNc1cccc(S(=O)(=O)N2CCCC2)c1)Nc1cccc(Br)c1	/	.	.	44	.	.
Cc1noc(C)c1NC(=O)N(C)C[C@H]1OCCCC[C@H](C)Oc2ccc(NS(C)(=O)=O)cc2C(=O)N([C@H](C)CO)C[C@@H]1C	.	.	/	/	/	.
Cc1ccc(OCCCSc2ncccn2)cc1C	.	/	/	/	/	.
O=C(N[C@H](Cc1ccccc1)C(=O)N1CCN(C(=O)N2CCOCC2)CC1)[C@H]1O[C@@H](n2ccc(=O)[nH]c2=O)[C@H](O)[C@@H]1O	/	.	.	51	.	/
CC(=NNC(=S)N1CC2CCC(CC2)C1)c1ccccn1	/	.	.	/	.	/
